Series [1] can be described thus: Pharmacokinetics of TS IIA, Sal B and PNS. The series is classed as in vivo, guinea pigs. The settings on record: RW administration, NPs versus compound solution, not dose-normalised. Summed up:
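Guinea pigs (250–300 g; 78, two groups) received round-window dosing of loaded PLGA NPs (12.43 μg/kg TS IIA, 766.38 μg/kg Sal B, 1.05/2.08/2.31 mg/kg R1/Rg1/Rb1) or solution in ethanol/glycerol/PEG 400 2:1:2 (0.73, 8, 3.13/4.38/3.82 mg/kg); saline blank. At 0.17–36 h under anesthesia, perilymph was drawn through the RWM and plasma taken from cardiac blood. Acetic ether (TS IIA, Sal B) or methanol (PNS) extraction, HPLC; n=3.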

The nature of series [2]: In vitro release of TS IIA, Sal B and PNS from PLGA NPs and of free drugs. The class given is physicochemical. The following applies: saline containing 0.2% SDS, dialysis, 37°C; for released from NPs: PLGA NPs loaded with TS IIA, Sal B, PNS, within 72 hours; for free drug released: free drugs (control), first 6 hours. Summed up: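 Dialysis release: a sealed bag with sample dispersed in 2.0 mL saline plus 0.2% (w/v) SDS was immersed in 30 mL of the same medium at 37°C with horizontal shaking at 100 rpm. 1 mL of medium was withdrawn at set intervals and drug content measured by HPLC.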

Series [3] is classed as physicochemical. The settings on record: PLGA NPs loaded with TS IIA, Sal B, PNS; PLGA L:G 50:50; RP-HPLC. Summed up:
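Free drug: a dialysis bag (8–14 kDa cutoff) holding 2 mL saline with 0.2% SDS was placed in 25 mL nanosuspension for 12 h, and the bag contents were assayed by HPLC. Total drug: 1 mL nanosuspension dissolved in acetonitrile, extracted with methanol, 0.22-μm filtered. C18 column, 25°C, acetonitrile/0.05% phosphoric acid gradient, 1.0 mL/min, 203 nm (PNS) or 280 nm (TS IIA, Sal B). EE calculated from free and total drug.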

Series [4] can be described thus: Maximum solubility in mixed solvents. The following applies: mixed solvents (ethanol/glycerol/PEG 400 = 2:1:2), organic solvent or mixture. The series is classed as physicochemical.
Series [5] is classed as in vivo, guinea pigs.
Series [6] is described as follows: In vitro release of coumarin-6 from PLGA NPs. The series is classed as physicochemical. The settings on record: PBS (pH 7.4), 72 hours, 37°C. The method in brief:
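A dialysis bag holding 3.0 mL nanosuspension plus 2.0 mL PBS pH 7.4 sat in 15 mL PBS pH 7.4 at 37°C, stirred at 100 rpm. At set time points 1 mL of medium was withdrawn and replaced with fresh medium, and coumarin-6 was quantified by HPLC.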

Setting [7] is: PL, guinea pigs, RW administration, NPs versus solution.

Consider six compounds from article PMC4257110 (International Journal of Nanomedicine, 2014).

Converted amounts (≈) assume the structure as drawn.

Regarding `CC(C)=CCC[C@](C)(O[C@@H]1O[C@H](CO)[C@@H](O)[C@H](O)[C@H]1O)[C@H]1CC[C@]2(C)[C@@H]1[C@H](O)C[C@@H]1[C@@]3(C)CC[C@H](O)C(C)(C)[C@@H]3[C@@H](O[C@@H]3O[C@H](CO)[C@@H](O)[C@H](O)[C@H]3O[C@@H]3OC[C@@H](O)[C@H](O)[C@H]3O)C[C@]12C` [R1, notoginsenoside R1], in series [1], the “AUC0–t in the PL, NPs greater compared with compound solution” value (shortened to “AUC0–t … compared with compound solution”) is 4.0 fold and the “Cmax in the PL, NPs higher compared with compound solution” value (“Cmax … compared with compound solution” below) worked out at 14.4 fold. For the same compound, in series [2], the “released from NPs” value is on record as “completely released” and the free drug released is on record as over 79%. Besides, the “entrapment efficiency of the NPs” value in series [3] was 37.87%.
In the case of `CC(C)=CCC[C@](C)(O[C@@H]1O[C@H](CO[C@@H]2O[C@H](CO)[C@@H](O)[C@H](O)[C@H]2O)[C@@H](O)[C@H](O)[C@H]1O)[C@H]1CC[C@]2(C)[C@@H]1[C@H](O)C[C@@H]1[C@@]3(C)CC[C@H](O[C@@H]4O[C@H](CO)[C@@H](O)[C@H](O)[C@H]4O[C@@H]4O[C@H](CO)[C@@H](O)[C@H](O)[C@H]4O)C(C)(C)[C@@H]3CC[C@]12C` [Rb1, ginsenoside Rb1], in series [1], the “AUC0–t … compared with compound solution” value was determined as 7.1 fold and the “Cmax … compared with compound solution” value worked out at 16.7 fold. Further, in series [2], the “released from NPs” value came out at 76.0% and the free drug released is over 79%. In series [3], the “entrapment efficiency of the NPs” value is 93.56%.
As to `CC(C)=CCC[C@](C)(O[C@@H]1O[C@H](CO)[C@@H](O)[C@H](O)[C@H]1O)[C@H]1CC[C@]2(C)[C@@H]1[C@H](O)C[C@@H]1[C@@]3(C)CC[C@H](O)C(C)(C)[C@@H]3[C@@H](O[C@@H]3O[C@H](CO)[C@@H](O)[C@H](O)[C@H]3O)C[C@]12C` [Rg1, ginsenoside Rg1], in series [1], the “AUC0–t … compared with compound solution” value was 3.1 fold and the “Cmax … compared with compound solution” value is 10.0 fold. For the same compound, in series [2], the “released from NPs” value is recorded as 76.2% and the free drug released is given as over 79%. Moreover, the “entrapment efficiency of the NPs” value in series [3] came to 44.98%.
Consider `Cc1coc2c1C(=O)C(=O)c1c-2ccc2c1CCCC2(C)C` [TS IIA, tanshinone IIA], for which, in series [2], the “released from NPs” value is on record as 23.6% and the free drug released is over 79%. Further, the “entrapment efficiency of the NPs” value in series [3] turned out to be 91.81%. Also, the solubility in series [4] turned out to be 1830 µg/mL (≈ 6.22 mM).
On to `CCN(CC)c1ccc2cc(-c3nc4ccccc4s3)c(=O)oc2c1` [coumarin-6], for which, in series [5] (setting [7]), the “AUC0–t in PL, NPs higher than coumarin-6 solution” value was found to be 4.7 fold and the “Cmax in PL, NPs higher than coumarin-6 solution” value stood at 10.9 fold. In series [5] (RW administration of coumarin-6 NPs), the “time up to which coumarin-6 was found in the PL” value is “up to 96 hours”. Also, the “time after which no coumarin-6 was detected in PL” value in series [5] (RW administration of coumarin-6 solution) is 36 h. For the same compound, the “coumarin-6 detected in the plasma” value in series [5] (plasma of several guinea pigs, RW administration of coumarin-6 NPs or solution) is “An infinitesimal amount”. The “in vitro cumulative release of coumarin-6 from the NPs” value in series [6] is under 2%.
salvianolic acid B [Sal B]: in series [2], the “released from NPs” value is 93.0% and the free drug released is over 79%. For the same compound, in series [3], the “entrapment efficiency of the NPs” value was 92.88%.

By solubility is commonly meant how much of the substance goes into solution per volume.
